One assay has as its system U-87MG ATCC. Put plainly: Cytotoxicity against human U87 cells after 48 hrs by XTT assay. The class given is functional, cell-based. In outline: (§1)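 U87 glioma cells kept in ATCC-recommended medium with 10% FBS at 37 °C, 5% CO2. Seeded at 1000 cells/well, exposed to compounds for 48 h. XTT added, then plates held another 4 h at 37 °C. Viability read colorimetrically per the kit protocol; inhibition taken at 100 μM.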
On the technique in general: Tetrazolium assays rely on reduction of a dye to a coloured formazan, in cell work by metabolically active cells.

Another assay has as its system HEK293. Briefly: Inhibition of human NF-kappaB in HEK cells by luciferase reporter gene assay. The class given is cell-based. In outline: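 HEK293 cells with a chromosomally integrated luciferase reporter under an NF-κB response element. Pathway activation induced by human tumor necrosis factor. After incubation, treated cells were lysed in reporter lysis buffer. Luciferase light output was read on a luminometer.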

Assay [1] can be described thus: Cytotoxicity against human U87 cells assessed as growth inhibition at 100 uM after 48 hrs by XTT assay. The assay is classed as functional, U-87MG ATCC. As to conditions: U-87 MG, read-out: GI. Summed up:
as §1

SMILES strings stand for the structures. Calls of active or inactive are those of the source. The calls are words filed in the database; no cut-off is given here.

The text below walks through data of ChEMBL document CHEMBL1914310, “Microbial transformations of diosgenin by the white-rot basidiomycete Coriolus versicolor” (2011).

Take `C[C@@H]1CC[C@@]2(OC1)O[C@H]1C[C@H]3[C@@H]4[C@@H](O)C=C5C[C@@H](O)CC[C@]5(C)[C@H]4C[C@@H](O)[C@]3(C)[C@H]1[C@@H]2CO`: in the assay on U-87MG ATCC, the result was inactive. Moreover, in the assay on HEK293, the inhibition entry was “inactive”.

`C[C@@H]1CC[C@@]2(OC1)O[C@H]1C[C@H]3[C@@H]4CC=C5C[C@@H](O)CC[C@]5(C)[C@H]4CC[C@]3(C)[C@H]1[C@@H]2C`: the inhibition result with HEK293 is “inactive”.

Turning to `C[C@@H]1CC[C@@]2(OC1)O[C@H]1[C@H](O)[C@H]3[C@@H]4[C@H](O)C=C5C[C@@H](O)CC[C@]5(C)[C@H]4CC[C@]3(C)[C@H]1[C@@H]2CO`, the outcome in the assay with U-87MG ATCC was inactive. Besides, the inhibition result with HEK293 was “inactive”.

Turning to `C[C@@H]1CC[C@@]2(OC1)O[C@H]1C[C@H]3[C@H]4[C@H]([C@H](O)C[C@]3(C)[C@H]1[C@@H]2CO)[C@@]1(C)CC[C@H](O)CC1=C[C@@H]4O`, in the assay on HEK293, the inhibition result is “inactive”.

`C[C@@H]1CC[C@@]2(OC1)O[C@H]1C[C@H]3[C@@H]4[C@@H](O)C=C5C[C@@H](O)CC[C@]5(C)[C@H]4C[C@@H](O)[C@]3(C)[C@H]1[C@@H]2C`: in the assay with U-87MG ATCC, the outcome was inactive. Moreover, the inhibition entry in the assay on HEK293 was “inactive”.

On to `C[C@@H]1CC[C@@]2(OC1)O[C@H]1C[C@H]3[C@@H]4CCC5=CC(=O)CC[C@]5(C)[C@H]4CC[C@]3(C)[C@H]1[C@@H]2C`, for which the outcome with U-87MG ATCC was inactive. Besides, the inhibition result in the assay on HEK293 is “inactive”.

Consider `CC(=O)O[C@H]1CC[C@@]2(C)C(=CC[C@H]3[C@@H]4C[C@@H]5O[C@]6(CC[C@@H](C)CO6)[C@@H](C)[C@@H]5[C@@]4(C)CC[C@@H]32)C1`, for which the result in the assay with U-87MG ATCC was inactive. The inhibition result in the assay with HEK293 was “inactive”.

On to `C[C@@H]1CC[C@@]2(OC1)O[C@H]1C[C@H]3[C@@H]4[C@@H](O)C=C5C[C@@H](O)CC[C@]5(C)[C@H]4CC[C@]3(C)[C@H]1[C@@H]2CO`, for which the inhibition of growth at 100 µM in assay [1] stood at 28.2%. Also, the outcome in the assay with U-87MG ATCC was inactive. Moreover, the inhibition result in the assay with HEK293 was “inactive”.

As for `C[C@@H]1CC[C@@]2(OC1)O[C@H]1C[C@H]3[C@@H]4[C@H](O)C=C5C[C@@H](O)CC[C@]5(C)[C@H]4C[C@@H](O)[C@]3(C)[C@H]1[C@@H]2CO`, the inhibition result in the assay on HEK293 was “inactive”.

Consider `C[C@@H]1CC[C@@]2(OC1)O[C@H]1C[C@H]3[C@@H]4CC[C@H]5C[C@@H](O)CC[C@]5(C)[C@H]4CC[C@]3(C)[C@H]1[C@@H]2C`, for which the inhibition entry in the assay with HEK293 is “inactive”.

Turning to `C[C@@H]1CC[C@@]2(OC1)O[C@H]1C[C@H]3[C@@H]4[C@@H](O)C=C5C[C@@H](O)CC[C@]5(C)[C@H]4CC[C@]3(C)[C@H]1[C@@H]2C`, in the assay with U-87MG ATCC, the result was inactive. The inhibition entry with HEK293 was “inactive”.
